Results published in publication PMC7839861 (Journal for Immunotherapy of Cancer, 2021).

Test system: MC38 tumors
Experiment: Transcriptional
Format: in vivo, mouse
Conditions: 2 mg/kg ip Q3D x3
Summary of the method: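 hCD137 C57BL/6J mice bearing sc MC38 tumors (1 x 10^6 cells) were randomized at about 240 mm3. Groups received vehicle, 15 mg/kg test compound or 15 mg/kg enantiomeric non-binding control iv, or 2 mg/kg anti-CD137 agonist antibody ip, Q3D for 3 doses. Tumors were harvested 1 hr after the last dose. RNA (100 ng/tumor) was profiled on the nCounter mouse PanCancer IO 360 panel, and FFPE sections were stained for mouse CD8 with HRP detection.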

B1: anti-CD137 agonist antibody: anti-CD137 agonist antibody, a commercially available urelumab analog (antibody, V domains shown)
VH: QVQLQQWGAGLLKPSETLSLTCAVYGGSFSGYYWSWIRQSPEKGLEWIGEINHGGYVTYNPSLESRVTISVDTSKNQFSLKLSSVTAADTAVYYCARDYGPGNYDWYFDLWGRGTLVTVSS
VL: EIVLTQSPATLSLSPGERATLSCRASQSVSSYLAWYQQKPGQAPRLLIYDASNRATGIPARFSGSGSGTDFTLTISSLEPEDFAVYYCQQRSNWPPALTFGGGTKVEIK
T cell infiltration of tumors, histological analysis (CD8 IHC): notably increased
